Each block holds one molecule with its values, some of them ahead of it.
Columns and labels:
[1] = system: Hepatitis C virus; test: Antiviral activity against HCV1b Con1 infected in human HuH7 cells assessed as inhibition of viral RNA replication by RT-PCR analysis; format: functional, organism-based, Hepacivirus hominis; conditions: isolate Con1, Huh-7
[2] = Ratio of drug level in liver to plasma in Sprague-Dawley rat at 10 mg/kg, po after 6 hrs; format: ADME, organism-based; set-up: dose 10 mg/kg, route oral
How it was run: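 Male Sprague-Dawley rats, 10 mg/kg PO suspension in 0.4% hydroxypropyl methylcellulose; liver and plasma drug levels measured at 6 h, expressed as liver/plasma ratio.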

[3] = Ratio of EC50 for HCV1b Con1 to plasma concentration in Sprague-Dawley rat at 10 mg/kg, po after 6 hrs
[4] = AUC (0 to 6 hrs) in Sprague-Dawley rat at 10 mg/kg, po; format: ADME, organism-based; set-up: time < 6 hr, dose 10 mg/kg, route oral; conditions: plasma
[5] = Toxicity in human HuH7 cells assessed as effect on GAPDH mRNA level; format: cell-based, Huh-7
How it was run: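 Run in parallel with replicon assay in Con1 replicon Huh-7 cells (0.5% DMSO, 37 °C); endogenous GAPDH mRNA quantified by TaqMan RT-PCR; highest concentration tested 10000 nM.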

[6] = Clearance in Sprague-Dawley rat at 6 mg/kg, iv; format: ADME, organism-based; set-up: dose 6 mg/kg, route intravenous; conditions: in vivo
[7] = system: Canis familiaris; test: (§1) Oral bioavailability in beagle dog at 5 mg/kg; format: ADME, organism-based, Canis lupus familiaris; conditions: in vivo
[8] = Oral bioavailability in cynomolgus monkey at 5 mg/kg; format: ADME, organism-based, Macaca fascicularis; conditions: in vivo
[9] = system: Rattus norvegicus; test: Drug metabolism in bile duct cannulated rat assessed as 6-(3-cyano-1-cyclobutyl-6-(difluoromethoxy)-5-fluoro-1H-indol-2-yl)pyridine-3-sulfonamide formation in plasma at 5 mg/kg; format: ADME, organism-based; set-up: dose 5 mg/kg; conditions: in vivo
[10] = AUC (0 to infinity) in Sprague-Dawley rat at 10 mg/kg, po; format: ADME, organism-based; set-up: time infinity, dose 10 mg/kg, route oral; conditions: plasma
[11] = Terminal half life in beagle dog at 2.5 mg/kg, iv; format: ADME, organism-based, Canis lupus familiaris; set-up: dose 2.5 mg/kg, route intravenous; conditions: in vivo, read-out: beta t1/2 (converted)
[12] = Terminal half life in cynomolgus monkey at 2.5 mg/kg, iv; format: ADME, organism-based, Macaca fascicularis; set-up: dose 2.5 mg/kg, route intravenous; conditions: in vivo, read-out: beta t1/2 (converted)
[13] = Terminal half life in Sprague-Dawley rat at 6 mg/kg, iv; format: ADME, organism-based; set-up: dose 6 mg/kg, route intravenous; conditions: in vivo, read-out: beta t1/2 (converted)
[14] = Oral bioavailability in Sprague-Dawley rat at 10 mg/kg; format: ADME, organism-based; conditions: in vivo
[15] = system: Canis familiaris; test: (§2) AUC (0 to infinity) in beagle dog at 5 mg/kg, po; format: ADME, organism-based, Canis lupus familiaris, Plasma; set-up: dose 5 mg/kg, route oral, time infinity; conditions: in vivo
[16] = Clearance in cynomolgus monkey at 2.5 mg/kg, iv; format: ADME, organism-based, Macaca fascicularis; set-up: dose 2.5 mg/kg, route intravenous; conditions: in vivo
[17] = AUC (0 to infinity) in cynomolgus monkey at 5 mg/kg, po; format: ADME, organism-based, Macaca fascicularis; set-up: time infinity, dose 5 mg/kg, route oral; conditions: plasma
[18] = system: Pregnane X receptor (Homo sapiens); test: Activation of PXR (unknown origin) at 10 uM by reporter gene assay
[19] = molecular target: Cytochrome P450 2C9 (Homo sapiens, UniProt P11712); test: Inhibition of CYP2C9 in human liver microsomes; format: ADME
[20] = molecular target: Cytochrome P450 2D6 (Homo sapiens, UniProt P10635); test: Inhibition of CYP2D6 in human liver microsomes; format: ADME
[21] = molecular target: T1, Cytochrome P450 3A4 (Homo sapiens, UniProt P08684); test: Inhibition of CYP3A4 in human liver microsomes; format: ADME
[22] = system: Hepatocyte; test: Induction of CYP3A4 mRNA expression in human hepatocytes at 10 uM relative to rifampicin; format: ADME, cell-based
How it was run: (§3)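 Cryopreserved cultured human hepatocytes incubated 3 days with compound at several concentrations; CYP3A4 enzyme activity and mRNA expression measured, expressed as percent induction relative to rifampicin.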

[23] = system: Hepatocyte; test: Induction of CYP3A4 mRNA expression in human hepatocytes at 3 uM relative to rifampicin; format: ADME, cell-based; how it was run: as §3
[24] = molecular target: T1, Cytochrome P450 3A4; test: Induction of CYP3A4 activity in human hepatocytes at 10 uM relative to rifampicin; format: ADME, cell-based, Hepatocyte; how it was run: as §3
[25] = molecular target: T1, Cytochrome P450 3A4; test: Induction of CYP3A4 activity in human hepatocytes at 3 uM relative to rifampicin; format: ADME, cell-based, Hepatocyte; how it was run: as §3
[26] = system: Hepatitis C virus; test: Antiviral activity against HCV2a JFH-1 infected in human HuH7 cells assessed as inhibition of viral replication; format: functional, organism-based, Hepacivirus hominis; conditions: JFH-1, Huh-7
[27] = species: Canis familiaris; test: Drug metabolism in bile duct cannulated dog assessed as GSH adduct formation; format: ADME, organism-based, Canis lupus familiaris; conditions: in vivo
[28] = species: Rattus norvegicus; test: Drug metabolism in bile duct cannulated rat assessed as 6-(3-cyano-6-ethyl-5-fluoro-1-(pyrimidin-2-yl)-1H-indol-2-yl)pyridine-3-sulfonamide level in plasma; format: ADME, organism-based
[29] = species: Rattus norvegicus; test: Drug metabolism in bile duct cannulated rat assessed as 6-(3-cyano-5-fluoro-6-(1-hydroxyethyl)-1-(pyrimidin-2-yl)-1H-indol-2-yl)pyridine-3-sulfonamide level in plasma; format: ADME, organism-based
[30] = Cmax in Sprague-Dawley rat at 10 mg/kg, po; format: ADME, organism-based; set-up: dose 10 mg/kg, route oral; conditions: in vivo
[31] = as §1; format: ADME, organism-based, Canis lupus familiaris; conditions: beagle, in vivo
[32] = Ratio of EC50 for HCV1b Con1 to plasma concentration in Sprague-Dawley rat at 10 mg/kg, po after 8 hrs
[33] = Volume of distribution at steady state in Sprague-Dawley rat at 6 mg/kg, iv and 10 mg/kg, po; format: ADME, organism-based; conditions: in vivo, read-out: Vdss
[34] = system: Rattus norvegicus; test: Toxicity in rat up to 2000 mg/kg/day; format: organism-based; conditions: in vivo
How it was run: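 Non-GLP 14-day rat safety study with daily dosing up to 2000 mg/kg/day.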

[35] = Volume of distribution at steady state in cynomolgus monkey at 2.5 mg/kg, iv and 5 mg/kg, po; format: ADME, organism-based, Macaca fascicularis; conditions: in vivo, read-out: Vdss
[36] = Ratio of EC50 for HCV1b Con1 to plasma concentration in beagle dog at 5 mg/kg, po after 8 hrs
[37] = molecular target: T1, Cytochrome P450 3A4; test: Induction of CYP3A4 activity in human hepatocytes at 5 uM relative to rifampicin; format: ADME, cell-based, Hepatocyte; how it was run: as §3
[38] = system: Hepatocyte; test: Induction of CYP3A4 mRNA expression in human hepatocytes at 5 uM relative to rifampicin; format: ADME, cell-based; how it was run: as §3
[39] = system: Rhesus monkey; test: Drug metabolism in bile duct cannulated monkey assessed as GSH adduct formation; format: ADME, organism-based, Macaca mulatta; conditions: in vivo
[40] = system: Hepatitis C virus; test: Antiviral activity against HCV1a H77S assessed as inhibition of viral replication; format: functional, organism-based, Hepacivirus hominis; conditions: genotype 1a H77S
[41] = Clearance in beagle dog at 2.5 mg/kg, iv; format: ADME, organism-based, Canis lupus familiaris; set-up: dose 2.5 mg/kg, route intravenous; conditions: in vivo
[42] = species: Rattus norvegicus; test: Drug metabolism in bile duct cannulated rat assessed as 6-(3-cyano-5-fluoro-6-(1-hydroxyethyl)-1-(pyrimidin-2-yl)-1H-indol-2-yl)-N-((S)-1,1,1-trifluoropropan-2-yl)pyridine-3-sulfonamide level in plasma; format: ADME, organism-based
[43] = Ratio of EC50 for HCV1b Con1 to plasma concentration in cynomolgus monkey at 5 mg/kg, po after 8 hrs
[44] = as §2; format: ADME, organism-based, Canis lupus familiaris, Plasma; set-up: dose 5 mg/kg, route oral, time infinity; conditions: beagle, plasma
[45] = Volume of distribution at steady state in beagle dog at 2.5 mg/kg, iv and 5 mg/kg, po; format: ADME, organism-based, Canis lupus familiaris; conditions: in vivo, read-out: Vdss
[46] = Cmax in beagle dog at 5 mg/kg, po; format: ADME, organism-based, Canis lupus familiaris; set-up: dose 5 mg/kg, route oral; conditions: in vivo
[47] = Cmax in cynomolgus monkey at 5 mg/kg, po; format: ADME, organism-based, Macaca fascicularis; set-up: dose 5 mg/kg, route oral; conditions: in vivo

T1 sequence (P08684 whole entry): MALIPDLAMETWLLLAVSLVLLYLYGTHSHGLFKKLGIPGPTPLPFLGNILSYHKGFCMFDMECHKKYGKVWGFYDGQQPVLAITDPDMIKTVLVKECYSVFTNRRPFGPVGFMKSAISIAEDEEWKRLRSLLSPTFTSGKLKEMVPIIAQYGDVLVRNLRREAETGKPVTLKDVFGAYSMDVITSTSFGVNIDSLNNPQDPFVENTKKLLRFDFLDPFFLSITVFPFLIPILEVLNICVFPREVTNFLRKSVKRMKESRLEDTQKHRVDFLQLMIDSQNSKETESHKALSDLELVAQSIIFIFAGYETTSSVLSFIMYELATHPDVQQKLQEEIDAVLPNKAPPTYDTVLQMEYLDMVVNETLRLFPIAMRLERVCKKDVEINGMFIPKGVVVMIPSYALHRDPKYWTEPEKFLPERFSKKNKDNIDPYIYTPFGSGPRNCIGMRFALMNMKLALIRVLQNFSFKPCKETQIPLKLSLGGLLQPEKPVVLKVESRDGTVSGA
Cytochrome P450 2C9, sequence (P11712 whole entry): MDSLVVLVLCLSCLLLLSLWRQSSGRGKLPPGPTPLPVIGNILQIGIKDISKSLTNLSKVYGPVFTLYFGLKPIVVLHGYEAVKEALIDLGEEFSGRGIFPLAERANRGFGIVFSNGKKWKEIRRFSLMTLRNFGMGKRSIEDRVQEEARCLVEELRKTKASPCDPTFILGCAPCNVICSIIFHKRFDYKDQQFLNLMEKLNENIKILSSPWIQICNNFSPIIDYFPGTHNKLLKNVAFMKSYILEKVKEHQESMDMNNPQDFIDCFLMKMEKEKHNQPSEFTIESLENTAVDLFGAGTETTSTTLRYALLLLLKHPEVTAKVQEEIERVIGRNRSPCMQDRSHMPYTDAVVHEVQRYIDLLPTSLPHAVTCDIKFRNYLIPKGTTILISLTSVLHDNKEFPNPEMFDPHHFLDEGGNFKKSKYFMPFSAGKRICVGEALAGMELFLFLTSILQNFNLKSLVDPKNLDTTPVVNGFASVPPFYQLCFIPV
Cytochrome P450 2D6, sequence (P10635 whole entry): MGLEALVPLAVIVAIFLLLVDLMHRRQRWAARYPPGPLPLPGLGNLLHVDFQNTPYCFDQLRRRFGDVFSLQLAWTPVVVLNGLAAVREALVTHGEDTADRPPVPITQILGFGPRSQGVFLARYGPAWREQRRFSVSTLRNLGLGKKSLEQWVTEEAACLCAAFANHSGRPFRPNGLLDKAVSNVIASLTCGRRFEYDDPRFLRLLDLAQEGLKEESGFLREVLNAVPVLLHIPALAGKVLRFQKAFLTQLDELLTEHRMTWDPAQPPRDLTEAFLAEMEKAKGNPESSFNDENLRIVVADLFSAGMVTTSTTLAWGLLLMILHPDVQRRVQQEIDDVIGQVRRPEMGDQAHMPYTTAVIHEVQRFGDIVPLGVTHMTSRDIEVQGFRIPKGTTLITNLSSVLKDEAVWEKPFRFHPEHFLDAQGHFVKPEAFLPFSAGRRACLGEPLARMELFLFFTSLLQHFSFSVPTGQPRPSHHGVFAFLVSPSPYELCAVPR

Structure (SMILES): CCc1cc2c(cc1F)c(C#N)c(-c1ccc(S(=O)(=O)N[C@@H](C)C(F)(F)F)cn1)n2-c1ccccn1
EC50 [1]: 0.005 µM
Activity [18]: 54%
IC50 [19]: > 10 µM
Ratio [3]: 69
AUC(0-t) at 6 h [4]: 3.85 µM·h
IC50 [20]: > 10 µM
IC50 [5]: > 10 µM
IC50 [21]: > 10 µM

Structure (SMILES): Cc1cc2c(cc1F)c(C#N)c(-c1ccc(S(=O)(=O)N[C@@H](C)C(F)(F)F)cn1)n2-c1ncccn1
EC50 [1]: 0.006 µM
Activity [22]: 41.5%
Activity [18]: 36%
IC50 [19]: > 10 µM
Ratio [3]: 213
AUC(0-t) at 6 h [4]: 8.91 µM·h
IC50 [20]: > 10 µM
Activity [23]: 39.8%
Activity [24]: 3%
Activity [25]: 7%
IC50 [5]: > 10 µM
IC50 [21]: > 10 µM
EC50 [26]: 2.2 µM

Structure (SMILES): CCc1cc2c(cc1F)c(C#N)c(-c1ccc(S(=O)(=O)N[C@@H](C)C(F)(F)F)cn1)n2-c1ncccn1
Drug metabolism [27]: Not Active
clearance [6]: 10.1 mL/min/kg
Drug metabolism [28]: Active
Drug metabolism [29]: Active
Cmax [30]: 2400 nM
bioavailability [31]: 78%
EC50 [1]: 0.002 µM
Ratio [32]: 325
bioavailability [8]: 18%
Activity [18]: 37%
IC50 [19]: > 10 µM
Vd [33]: 3.9 L/kg
Activity [34]: Non-toxic
Kp at 6 h [2]: 25
Ratio [3]: 342
Vd [35]: 3.8 L/kg
AUC(0-inf) [10]: 20 µM·h
Ratio [36]: 460
Activity [37]: 9%
Activity [38]: 15.4%
AUC(0-t) at 6 h [4]: 8.16 µM·h
Drug metabolism [39]: Not Active
IC50 [20]: > 10 µM
Activity [23]: 9.8%
half-life [11]: 8.9 h
EC50 [40]: 0.007 µM
clearance [41]: 4.6 mL/min/kg
Drug metabolism [42]: Active
Ratio [43]: 50
half-life [12]: 8 h
Activity [25]: 6%
half-life [13]: 7.5 h
bioavailability [14]: 62%
AUC(0-inf) [44]: 29 µM·h
clearance [16]: 11 mL/min/kg
Vd [45]: 2.1 L/kg
IC50 [5]: > 10 µM
Cmax [46]: 4000 nM
Cmax [47]: 540 nM
IC50 [21]: > 10 µM
AUC(0-inf) [17]: 3.1 µM·h

Structure (SMILES): CCc1cc2c(cc1F)c(C#N)c(-c1ccc(S(=O)(=O)N[C@@H](C)C(F)(F)F)cn1)n2-c1ncc(F)cn1
EC50 [1]: 0.003 µM
Activity [18]: 71%
IC50 [19]: > 10 µM
Ratio [3]: 136
AUC(0-t) at 6 h [4]: 8.69 µM·h
IC50 [20]: > 10 µM
IC50 [5]: > 10 µM
IC50 [21]: > 10 µM

Second part, led by results:

EC50 [1]: 0.004 µM
Kp at 6 h [2]: 30.6
AUC(0-t) at 6 h [4]: 0.3 µM·h
Structure (SMILES): CCc1cc2c(cc1F)c(C#N)c(-c1ccc(S(=O)(=O)N[C@@H](C)C(F)(F)F)cn1)n2C1CCC1
Ratio [3]: 18
IC50 [5]: > 10 µM

clearance [6]: 3 mL/min/kg
F [7]: 91%
EC50 [1]: 0.007 µM
bioavailability [8]: 35%
Drug metabolism [9]: Active
Kp at 6 h [2]: 11.4
AUC(0-inf) [10]: 24.8 µM·h
AUC(0-t) at 6 h [4]: 13.4 µM·h
half-life [11]: 149 h
half-life [12]: 22 h
half-life [13]: 11 h
bioavailability [14]: 49%
AUC [15]: 24.79 µM·h
clearance [16]: 2.2 mL/min/kg
AUC(0-inf) [17]: 24.8 µM·h
Structure (SMILES): C[C@H](NS(=O)(=O)c1ccc(-c2c(C#N)c3cc(F)c(OC(F)F)cc3n2C2CCC2)nc1)C(F)(F)F
Ratio [3]: 277
IC50 [5]: 9.1 µM

EC50 [1]: 0.007 µM
Kp at 6 h [2]: 29.1
AUC(0-t) at 6 h [4]: 1.1 µM·h
Structure (SMILES): Cc1cc2c(cc1F)c(C#N)c(-c1ccc(S(=O)(=O)N[C@@H](C)C(F)(F)F)cn1)n2C1CCC1
Ratio [3]: 24
IC50 [5]: > 10 µM
